Measured values: ChEMBL document CHEMBL3407373, “Design, synthesis and evaluation of a novel class of glucosamine mimetic peptides containing 1,3-dioxane” (2015)
Where a name gives a salt, the structure may show the parent alone.

Test system: Mus musculus
Assay: Antiinflammatory activity against ICR mouse ear edema model assessed as inhibition of xylene-induced edema at 10 umol/kg, po administered 30 mins prior to xylene challenge measured after 2 hrs relative to vehicle-treated control
Format: functional
Procedure, shortened: (§1)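 Male ICR mice (18-20 g), 12/12 h light/dark, free food and water, acclimated 1 day; groups of twelve. Test agents were given by oral gavage as suspensions in 0.5% CMC, with CMC alone as vehicle control, 30 min before xylene was applied to both surfaces of the right ear; the left ear served as control. At 2 h, mice were decapitated and 8.0 mm ear biopsies were punched and weighed; edema = right minus left weight.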

SMILES	inhibition in vivo at 10 µmol/kg
CC[C@H](C)[C@H](NCCC1OCC(C)(C)CO1)C(=O)N[C@H]1[C@@H](OC(C)=O)O[C@H](COC(C)=O)[C@@H](OC(C)=O)[C@@H]1OC(C)=O	79.8%
CC(=O)OC[C@H]1O[C@H](OC(C)=O)[C@H](NC(=O)[C@H](C)NCCC2OCC(C)(C)CO2)[C@@H](OC(C)=O)[C@@H]1OC(C)=O	84.2%
CC1(C)COC(CCN[C@@H](Cc2ccccc2)C(=O)N[C@H]2[C@@H](OCc3ccccc3)O[C@H](COCc3ccccc3)[C@@H](OCc3ccccc3)[C@@H]2OCc2ccccc2)OC1	87.1%
N[C@H]1C(O)O[C@H](CO)[C@@H](O)[C@@H]1O (some centres not stated) [GLUCOSAMINE HYDROCHLORIDE]	64.3%
CC1(C)COC(CCN[C@@H](Cc2ccccc2)C(=O)N[C@H]2C(O)O[C@H](CO)[C@@H](O)[C@@H]2O)OC1 (some centres not stated)	81.9%
CC[C@H](C)[C@H](NCCC1OCC(C)(C)CO1)C(=O)N[C@H]1C(O)O[C@H](CO)[C@@H](O)[C@@H]1O (some centres not stated)	88.7%
CC(=O)OC[C@H]1O[C@H](OC(C)=O)[C@H](NC(=O)[C@H](Cc2ccccc2)NCCC2OCC(C)(C)CO2)[C@@H](OC(C)=O)[C@@H]1OC(C)=O	86.8%
CC(C)[C@H](NCCC1OCC(C)(C)CO1)C(=O)N[C@H]1[C@@H](OCc2ccccc2)O[C@H](COCc2ccccc2)[C@@H](OCc2ccccc2)[C@@H]1OCc1ccccc1	86.2%
CC(C)C[C@H](NCCC1OCC(C)(C)CO1)C(=O)N[C@H]1[C@@H](OCc2ccccc2)O[C@H](COCc2ccccc2)[C@@H](OCc2ccccc2)[C@@H]1OCc1ccccc1	76.7%
CC1(C)COC(CCN[C@@H](Cc2c[nH]c3ccccc23)C(=O)N[C@H]2C(O)O[C@H](CO)[C@@H](O)[C@@H]2O)OC1 (some centres not stated)	80.3%
CC(C)C[C@H](NCCC1OCC(C)(C)CO1)C(=O)N[C@H]1C(O)O[C@H](CO)[C@@H](O)[C@@H]1O (some centres not stated)	81.8%
CC[C@H](C)[C@H](NCCC1OCC(C)(C)CO1)C(=O)N[C@H]1[C@@H](OCc2ccccc2)O[C@H](COCc2ccccc2)[C@@H](OCc2ccccc2)[C@@H]1OCc1ccccc1	81.6%
C[C@H](NCCC1OCC(C)(C)CO1)C(=O)N[C@H]1[C@@H](OCc2ccccc2)O[C@H](COCc2ccccc2)[C@@H](OCc2ccccc2)[C@@H]1OCc1ccccc1	90.3%
CC(=O)OC[C@H]1O[C@H](OC(C)=O)[C@H](NC(=O)[C@H](Cc2c[nH]c3ccccc23)NCCC2OCC(C)(C)CO2)[C@@H](OC(C)=O)[C@@H]1OC(C)=O	80.7%
CC(=O)OC[C@H]1O[C@H](OC(C)=O)[C@H](NC(=O)[C@H](CC(C)C)NCCC2OCC(C)(C)CO2)[C@@H](OC(C)=O)[C@@H]1OC(C)=O	86.6%
CC1(C)COC(CCN[C@@H](Cc2c[nH]c3ccccc23)C(=O)N[C@H]2[C@@H](OCc3ccccc3)O[C@H](COCc3ccccc3)[C@@H](OCc3ccccc3)[C@@H]2OCc2ccccc2)OC1	80.1%
C[C@H](NCCC1OCC(C)(C)CO1)C(=O)N[C@H]1C(O)O[C@H](CO)[C@@H](O)[C@@H]1O (some centres not stated)	86.8%
CC(=O)OC[C@H]1O[C@H](OC(C)=O)[C@H](NC(=O)[C@@H](NCCC2OCC(C)(C)CO2)C(C)C)[C@@H](OC(C)=O)[C@@H]1OC(C)=O	70.6%
CC(C)[C@H](NCCC1OCC(C)(C)CO1)C(=O)N[C@H]1C(O)O[C@H](CO)[C@@H](O)[C@@H]1O (some centres not stated)	85.1%

Test system: Mus musculus
Assay: Antiinflammatory activity against ICR mouse ear edema model assessed as inhibition of xylene-induced edema at 100 mg/kg, po administered 30 mins prior to xylene challenge measured after 2 hrs relative to vehicle-treated control
Format: functional
Procedure, shortened: as §1

SMILES	inhibition in vivo at 100 mg/kg
CC(=O)Oc1ccccc1C(=O)O [ASPIRIN]	89.5%

Test system: Mus musculus
Assay: Antiinflammatory activity against ICR mouse ear edema model assessed as inhibition of xylene-induced edema at 1 umol/kg, po administered 30 mins prior to xylene challenge measured after 2 hrs relative to vehicle-treated control
Format: functional
Procedure, shortened: as §1

SMILES	inhibition in vivo at 1 µmol/kg
CC[C@H](C)[C@H](NCCC1OCC(C)(C)CO1)C(=O)N[C@H]1C(O)O[C@H](CO)[C@@H](O)[C@@H]1O (some centres not stated)	70.8%

Test system: Mus musculus
Assay: Antiinflammatory activity against ICR mouse ear edema model assessed as inhibition of xylene-induced edema at 0.1 umol/kg, po administered 30 mins prior to xylene challenge measured after 2 hrs relative to vehicle-treated control
Format: functional
Procedure, shortened: as §1

SMILES	inhibition in vivo at 0.1 µmol/kg
CC[C@H](C)[C@H](NCCC1OCC(C)(C)CO1)C(=O)N[C@H]1C(O)O[C@H](CO)[C@@H](O)[C@@H]1O (some centres not stated)	44.3%
